ChEMBL document CHEMBL1122443, “Synthesis and antitumor evaluation of selected 5,6-disubstituted 1(2)H-indazole-4,7-diones” (1983)
Activity calls are given as the source filed them. The calls are words filed in the database; no cut-off is given here.

Tests used:
Mus musculus [1] = test: Antitumor activity in CF1 mice bearing Ehrlich ascites carcinoma measured as percentage inhibition at 8 mg/kg; format: functional
Summary of the method: (§1)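 In the Ehrlich ascites model, male CF1 mice (22–25 g) received 2 × 10⁶ cells ip on day 0 and compound ip on days 1–8, with a vehicle of 0.05% Tween 80 ± 5% EtOH. Ascites volume and ascrit were taken on day 9. % inhibition = 100 − [(vol × ascrit, treated)/(vol × ascrit, control)], with >80% taken as significant.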

Mus musculus [2] = test: Antitumor activity in CF1 mice bearing Ehrlich ascites carcinoma measured as ascites volume at 10 mg/kg; format: functional
Summary of the method: (§2)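 Ehrlich ascites cells (2 × 10⁶) were implanted ip in male CF1 mice (22–25 g) on day 0. Dosing was ip on days 1–8 in 0.05% Tween 80 or 5% EtOH/0.05% Tween 80, with vehicle controls. Mice were killed on day 9, and ascites fluid volume per mouse was measured.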

Mus musculus [3] = test: Antitumor activity in CF1 mice bearing Ehrlich ascites carcinoma measured as survivors on day 9 at 1 mg/kg; 6/6; format: functional
Mus musculus [4] = test: Average days survived for treated / average days survived for control at 1 (mg/kg); 10/9.2; format: functional
Mus musculus [5] = test: Antitumor activity in CF1 mice bearing Ehrlich ascites carcinoma measured as percent ascrit packed cell volume at 8 mg/kg; format: functional
Summary of the method: (§3)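 Male CF1 mice (22–25 g) received 2 × 10⁶ Ehrlich carcinoma cells ip on day 0. Dosing was ip daily on days 1–8, with sacrifice on day 9. Ascites fluid volume per mouse and ascrit (packed cell volume) were measured for each group. Vehicle was 0.05% Tween 80, or 5% absolute EtOH in 0.05% Tween 80, used for both compound and control. 6-Mercaptopurine was the positive control.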

Mus musculus [6] = test: Antitumor activity in CF1 mice bearing Ehrlich ascites carcinoma measured as percentage inhibition at 5 mg/kg; format: functional
Summary of the method: (§4)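 Ehrlich ascites model in male CF1 mice (22–25 g): 2 × 10⁶ cells ip on day 0, ip dosing days 1–8, kill on day 9. Percent inhibition = 100 − [(treated volume × treated ascrit)/(control volume × control ascrit)]. Greater than 80% was taken as significant. Vehicle was 0.05% Tween 80, alone or with 5% absolute EtOH. 6-Mercaptopurine was the positive control.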

Mus musculus [7] = test: Anti tumor activity in mice bearing lymphocytic leukemia P-388 at 1 mg/kg; format: functional
Summary of the method: (§5)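 Male BDF1 mice (20–23 g) were inoculated ip with 1 × 10⁶ P-388 leukemia cells on day 0. Compound was given ip once daily on days 1–14 in 0.05% Tween 80 vehicle, with a vehicle control group and 5-fluorouracil as positive control. Activity was scored as % T/C, average days survived treated/control, with >125% taken as significant.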

Mus musculus [8] = test: Antitumor activity in CF1 mice bearing Ehrlich ascites carcinoma measured as percent ascrit packed cell volume at 1 mg/kg; format: functional
Summary of the method: (§6)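 CF1 male mice (22–25 g) were inoculated ip with 2 × 10⁶ Ehrlich cells on day 0 and treated ip on days 1–8 in 0.05% Tween 80 or 5% EtOH/0.05% Tween 80 vehicle. On day 9 the mice were sacrificed, and the ascrit (packed cell volume) of the ascites fluid was determined.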

Mus musculus [9] = test: Antitumor activity in CF1 mice bearing Ehrlich ascites carcinoma measured as percent ascrit packed cell volume at 10 mg/kg; format: functional; summary of the method: as §6
Mus musculus [10] = test: Antitumor activity in CF1 mice bearing Ehrlich ascites carcinoma measured as survivors on day 9 at 5 mg/kg; 6/6; format: functional
Mus musculus [11] = test: Antitumor activity in CF1 mice bearing Ehrlich ascites carcinoma measured as percentage inhibition at 10 mg/kg; IA= inactive; format: functional, organism-based; set-up: dose 10 mg/kg; summary of the method: as §1
Mus musculus [12] = test: Antitumor activity in CF1 mice bearing Ehrlich ascites carcinoma measured as survivors on day 9 at 8 mg/kg; 6/6; format: functional
Summary of the method: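 Male CF1 mice (22–25 g) were given 2 × 10⁶ Ehrlich carcinoma cells ip on day 0. Compounds were dosed ip on days 1–8 in 0.05% Tween 80 or in 5% absolute EtOH in 0.05% Tween 80, with vehicle-treated controls. Mice were killed on day 9, and ascites volume and ascrit (packed cell volume) were measured per mouse.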

Mus musculus [13] = test: Antitumor activity in CF1 mice bearing Ehrlich ascites carcinoma measured as ascites volume at 5 mg/kg; format: functional; summary of the method: as §3
Mus musculus [14] = test: Antitumor activity in CF1 mice bearing Ehrlich ascites carcinoma measured as percent ascrit packed cell volume at 5 mg/kg; format: functional; summary of the method: as §3
Mus musculus [15] = test: Antitumor activity in CF1 mice bearing Ehrlich ascites carcinoma measured as survivors on day 9 at 10 mg/kg; 6/6; format: functional
Mus musculus [16] = test: Antitumor activity in CF1 mice bearing Ehrlich ascites carcinoma measured as ascites volume at 8 mg/kg; format: functional; summary of the method: as §3
Mus musculus [17] = test: Antitumor activity in CF1 mice bearing Ehrlich ascites carcinoma measured as percentage inhibition at 1 mg/kg; IA= inactive; format: functional, organism-based; set-up: dose 1 mg/kg; summary of the method: as §1
Mus musculus [18] = test: Antitumor activity in CF1 mice bearing Ehrlich ascites carcinoma measured as ascites volume at 1 mg/kg; format: functional; summary of the method: as §2
Mus musculus [19] = test: Antitumor activity in CF1 mice bearing Ehrlich ascites carcinoma measured as survivors on day 9 at 5 mg/kg; 5/5; format: functional
Mus musculus [20] = test: Antitumor activity in CF1 mice bearing Ehrlich ascites carcinoma measured as percentage inhibition at 1 mg/kg; format: functional; summary of the method: as §1
Mus musculus [21] = test: Antitumor activity in CF1 mice bearing Ehrlich ascites carcinoma measured as survivors on day 9 at 10 mg/kg; 5/6; format: functional
Mus musculus [22] = test: Antitumor activity in CF1 mice bearing Ehrlich ascites carcinoma measured as survivors on day 9 at 1 mg/kg; 5/6; format: functional
Mus musculus [23] = test: Average days survived for treated / average days survived for control at 1 (mg/kg); 9.4/9.2; format: functional
Mus musculus [24] = test: Average days survived for treated / average days survived for control at 25 (mg/kg); 17.6/9.5; format: functional
Mus musculus [25] = test: Anti tumor activity in mice bearing lymphocytic leukemia P-388 at 25 mg/kg; format: functional; summary of the method: as §5
Mus musculus [26] = test: Anti tumor activity in mice bearing lymphocytic leukemia P-388 at 10 mg/kg; format: functional; summary of the method: as §5
Mus musculus [27] = test: Anti tumor activity in mice bearing lymphocytic leukemia P-388 at 5 mg/kg; format: functional; summary of the method: as §5
Mus musculus [28] = test: Average days survived for treated / average days survived for control at 1 (mg/kg); 9.6/9.2; format: functional
Mus musculus [29] = test: Average days survived for treated / average days survived for control at 10 (mg/kg); 6.4/9.2; format: functional
Mus musculus [30] = test: Anti tumor activity in mice bearing lymphocytic leukemia P-388 at 30 mg/kg; format: functional; summary of the method: as §5
Mus musculus [31] = test: Average days survived for treated / average days survived for control at 5 (mg/kg); 8.8/9.2; format: functional
Mus musculus [32] = test: Anti tumor activity in mice bearing lymphocytic leukemia P-388 at 20 mg/kg; format: functional
Summary of the method: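 Male BDF1 mice (20–23 g) inoculated ip with 1 × 10⁶ P-388 lymphocytic leukemia cells on day 0. Test agents were given ip once daily on days 1–14, with 0.05% Tween 80 as vehicle for treated and control groups. Read-out is %T/C, the mean days survived by treated over control. Values above 125% were counted as significant. 5-Fluorouracil was the positive control.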

Mus musculus [33] = test: Average days survived for treated / average days survived for control at 20 (mg/kg); 4.8/9.2; format: functional
Mus musculus [34] = test: Average days survived for treated / average days survived for control at 30 (mg/kg); 3.0/9.2; format: functional
Mus musculus [35] = test: Antitumor activity in CF1 mice bearing Ehrlich ascites carcinoma measured as percentage inhibition at 8 mg/kg; IA means inactive; format: functional, organism-based; set-up: dose 8 mg/kg; summary of the method: as §4
Mus musculus [36] = test: Antitumor activity in 6 CF1 mice bearing Ehrlich ascites carcinoma measured as survivors on day 9 at 5 mg/kg; 5/6; format: functional
Mus musculus [37] = test: Antitumor activity in CF1 mice bearing Ehrlich ascites carcinoma measured as percentage inhibition at 1 mg/kg; IA means inactive; format: functional, organism-based; set-up: dose 1 mg/kg; summary of the method: as §4
Mus musculus [38] = test: Antitumor activity in 6 CF1 mice bearing Ehrlich ascites carcinoma measured as survivors on day 9 at 8 mg/kg; 6/6; format: functional
Mus musculus [39] = test: Antitumor activity in 6 CF1 mice bearing Ehrlich ascites carcinoma measured as survivors on day 9 at 1 mg/kg; 6/6; format: functional
Mus musculus [40] = test: Antitumor activity in CF1 mice bearing Ehrlich ascites carcinoma measured as percentage inhibition at 5 mg/kg; IA means inactive; format: functional, organism-based; set-up: dose 5 mg/kg; summary of the method: as §4

COC1=C(N2CC2)C(=O)c2cnn(C)c2C1=O
inhibition in vivo at 8 mg/kg (Mus musculus [1]): 64.1%
ascites volume (Mus musculus [2]): 2.2 ml mouse-1
Survivors (Mus musculus [3]): 6
Average survival (days) (Mus musculus [4]): 10
packed cell volume (Mus musculus [5]): 36.2%
inhibition in vivo at 5 mg/kg (Mus musculus [6]): 39.4%
T/C (Mus musculus [7]): 109%
packed cell volume (Mus musculus [8]): 39.8%
packed cell volume (Mus musculus [9]): 30.7%
Survivors (Mus musculus [10]): 6
inhibition (Mus musculus [11]): inactive
Survivors (Mus musculus [12]): 6
ascites volume (Mus musculus [13]): 0.7 ml mouse-1
packed cell volume (Mus musculus [14]): 34.6%
Survivors (Mus musculus [15]): 6
ascites volume (Mus musculus [16]): 0.32 ml mouse-1
inhibition (Mus musculus [17]): inactive
ascites volume (Mus musculus [18]): 4.2 ml mouse-1

CCCSC1=C(N2CC2)C(=O)c2cnn(C)c2C1=O
ascites volume (Mus musculus [2]): 1.5 ml mouse-1
Survivors (Mus musculus [19]): 5
inhibition in vivo at 5 mg/kg (Mus musculus [6]): 78.5%
T/C (Mus musculus [7]): 102%
packed cell volume (Mus musculus [8]): 37.2%
packed cell volume (Mus musculus [9]): 39.4%
inhibition (Mus musculus [11]): inactive
inhibition in vivo at 1 mg/kg (Mus musculus [20]): 74.1%
ascites volume (Mus musculus [13]): 0.88 ml mouse-1
packed cell volume (Mus musculus [14]): 37.8%
Survivors (Mus musculus [21]): 5
Survivors (Mus musculus [22]): 5
Average survival (days) (Mus musculus [23]): 9.4
ascites volume (Mus musculus [18]): 0.26 ml mouse-1

O=c1[nH]cc(F)c(=O)[nH]1 [FLUOROURACIL]
Average survival (days) (Mus musculus [24]): 17.6
T/C (Mus musculus [25]): 186%

Cn1ncc2c1C(=O)C(Cl)=C(N1CC1)C2=O
ascites volume (Mus musculus [2]): 3.4 ml mouse-1
T/C (Mus musculus [26]): 70%
Survivors (Mus musculus [3]): 6
inhibition in vivo at 5 mg/kg (Mus musculus [6]): 5.8%
T/C (Mus musculus [27]): 96%
T/C (Mus musculus [7]): 107%
packed cell volume (Mus musculus [8]): 35.2%
Average survival (days) (Mus musculus [28]): 9.6
packed cell volume (Mus musculus [9]): 37.3%
Survivors (Mus musculus [10]): 6
inhibition (Mus musculus [11]): inactive
ascites volume (Mus musculus [13]): 2.5 ml mouse-1
Average survival (days) (Mus musculus [29]): 6.4
packed cell volume (Mus musculus [14]): 41.4%
Survivors (Mus musculus [21]): 5
T/C (Mus musculus [30]): 33%
inhibition (Mus musculus [17]): inactive
Average survival (days) (Mus musculus [31]): 8.8
ascites volume (Mus musculus [18]): 2 ml mouse-1
T/C (Mus musculus [32]): 52%
Average survival (days) (Mus musculus [33]): 4.8
Average survival (days) (Mus musculus [34]): 3

NC1=C(Cl)C(=O)c2[nH]ncc2C1=O
packed cell volume (Mus musculus [5]): 29.1%
packed cell volume (Mus musculus [8]): 37.6%
ascites volume (Mus musculus [13]): 2.7 ml mouse-1
inhibition (Mus musculus [35]): inactive
packed cell volume (Mus musculus [14]): 32.3%
Survivors (Mus musculus [36]): 5
inhibition (Mus musculus [37]): inactive
ascites volume (Mus musculus [16]): 3 ml mouse-1
Survivors (Mus musculus [38]): 6
ascites volume (Mus musculus [18]): 2.1 ml mouse-1
Survivors (Mus musculus [39]): 6
inhibition (Mus musculus [40]): inactive
